Experimental data taken from ChEMBL document CHEMBL3875231, “From Dynamic Combinatorial Chemistry to in Vivo Evaluation of Reversible and Irreversible Myeloperoxidase Inhibitors” (ACS Med Chem Lett, 2017).
Active and inactive are the calls of the source. No cut-off for these calls is given here.

Columns and labels:
[1] = target: T1, Myeloperoxidase (Homo sapiens) (UniProt P05164); assay: (§1) Inhibition of human MPO; set-up: concentration or dose not given beside the values; details: concentration not given here
T1 sequence (whole entry): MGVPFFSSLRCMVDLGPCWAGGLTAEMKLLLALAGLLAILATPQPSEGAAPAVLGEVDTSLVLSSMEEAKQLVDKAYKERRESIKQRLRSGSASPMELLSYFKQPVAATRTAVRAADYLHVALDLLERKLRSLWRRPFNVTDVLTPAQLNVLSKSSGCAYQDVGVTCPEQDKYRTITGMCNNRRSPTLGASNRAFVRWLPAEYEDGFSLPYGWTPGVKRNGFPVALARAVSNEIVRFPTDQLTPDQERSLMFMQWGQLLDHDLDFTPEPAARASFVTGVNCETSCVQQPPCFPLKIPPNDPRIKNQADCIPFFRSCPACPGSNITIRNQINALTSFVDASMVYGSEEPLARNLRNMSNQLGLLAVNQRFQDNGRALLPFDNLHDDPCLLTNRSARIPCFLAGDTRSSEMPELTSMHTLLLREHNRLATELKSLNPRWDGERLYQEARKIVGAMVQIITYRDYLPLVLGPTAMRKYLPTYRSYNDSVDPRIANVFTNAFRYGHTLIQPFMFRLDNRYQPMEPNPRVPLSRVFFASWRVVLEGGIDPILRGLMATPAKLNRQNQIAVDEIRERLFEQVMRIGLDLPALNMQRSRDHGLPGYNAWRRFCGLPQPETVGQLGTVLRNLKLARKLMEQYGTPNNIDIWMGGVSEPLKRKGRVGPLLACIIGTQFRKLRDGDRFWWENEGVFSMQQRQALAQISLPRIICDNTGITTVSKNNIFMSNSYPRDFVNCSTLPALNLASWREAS

[2] = target: T2, Myeloperoxidase (Homo sapiens, UniProt P05164); assay: as §1
T2 sequence (P05164 whole entry): T1 sequence (whole entry)

[3] = target: T1, Myeloperoxidase (Homo sapiens); assay: Inhibition of human MPO assessed as residual activity in presence of H2O2; set-up: concentration or dose not given beside the values
Method in brief: (§2)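 Ligand and MPO were mixed with or without H2O2, then diluted 100-fold, and the residual enzymatic activity was measured. An H2O2-alone mixture served as control.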

[4] = target: T1, Myeloperoxidase (Homo sapiens); assay: Inhibition of human MPO assessed as residual activity in absence of […]; set-up: concentration or dose not given beside the values; method in brief: as §2
[5] = target: T1, Myeloperoxidase (Homo sapiens); assay: Inhibition of human MPO assessed as rate constant for reduction of PorFe(4)=O to PorFe(4)-OH in presence of H2O2 by stopped-flow method
[6] = target: T1, Myeloperoxidase (Homo sapiens); assay: Inhibition of human MPO assessed as soret band formation at 429 nanometer in presence of H2O2 by stopped-flow method
[7] = target: T1, Myeloperoxidase (Homo sapiens); assay: Reversible inhibition of human MPO assessed as rate constant for reduction of PorFe(4)-OH to ferric MPO in presence of H2O2 by stopped-flow method
[8] = test system: Rattus norvegicus; assay: Ex vivo inhibition of MPO activity in peritoneal exudate of Wistar albino rat model of carrageenan-induced inflammation assessed as reduction in H2O2-dependent oxidation of TMB at 10 mg/kg, iv measured after 24 hrs; format: functional, organism-based
Method in brief: (§3)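 Male Wistar Han rats had inflammation induced by intraperitoneal carrageenan, then received ligand at 10 mg/kg intravenously. Peritoneal liquid was collected. MPO concentration was measured at 24 h, and MPO activity at 24 h and at 48 h after drug administration. Comparators were carrageenan-only rats and reference rats not treated with carrageenan.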

[9] = target: T2, Myeloperoxidase; assay: Irreversible inhibition of MPO (unknown origin)
Method in brief: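 MPO was preincubated with ligand, with or without H2O2, alongside an H2O2-alone control. The mixture was then diluted 100-fold, residual enzymatic activity was measured, and inactivation was expressed as percent loss of activity.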

[10] = target: T1, Myeloperoxidase (Homo sapiens); assay: Irreversible inhibition of human MPO in presence of H2O2 by stopped-flow method
[11] = test system: Rattus norvegicus; assay: Ex vivo inhibition of MPO activity in peritoneal exudate of Wistar albino rat model of carrageenan-induced inflammation assessed as reduction in H2O2-dependent oxidation of TMB at 10 mg/kg, iv measured after 48 hrs; format: functional, organism-based; method in brief: as §3
[12] = test system: Rattus norvegicus; assay: Anti-inflammatory activity in Wistar albino rat assessed as inhibition of carrageenan-induced MPO release at 10 mg/kg, iv measured after 24 hrs by ELISA; format: functional, organism-based; method in brief: as §3

**Q.** How did the inhibition [1] turn out when CN(C)c1ccc(/C=N/Nc2ccc(F)cc2)cc1 was run?
**A.** The inhibition was 100%.

**Q.** What about the IC50 [2] of the same compound?
**A.** Its IC50 is 3100 nM.

**Q.** What about the Activity [3] of the same compound?
**A.** The Activity was 84%.

**Q.** What about the Activity [4] of the same compound?
**A.** Its Activity is 87%.

**Q.** Which inhibition [1] does the source give for CN(C)c1ccc(/C=N/NC(=O)c2ccncc2)cc1 [N'-(4-DIMETHYLAMINOBENZYLIDENE)ISONICOTINOHYDRAZIDE] here?
**A.** The inhibition was 100%.

**Q.** What about the IC50 [2] of the same compound?
**A.** The IC50 was 1620 nM.

**Q.** And the Activity [3]?
**A.** Its Activity is 93%.

**Q.** What about the Activity [4] of the same compound?
**A.** Its Activity is 91%.

**Q.** With OC/C=N/Nc1ccc(F)cc1 as the compound, how does the IC50 [2] read?
**A.** Its IC50 is over 5000 nM.

**Q.** What about the Activity [3] of the same compound?
**A.** The Activity was 97%.

**Q.** And the Activity [4]?
**A.** The Activity was 107%.

**Q.** CN(C)c1ccc(/C=N/Nc2nncc3ccccc23)cc1 was tested. Which inhibition [1] did it give?
**A.** The inhibition was 100%.

**Q.** And the IC50 [2]?
**A.** Its IC50 is 80 nM.

**Q.** What about the Activity [3] of the same compound?
**A.** Its Activity is 92%.

**Q.** What about the Activity [4] of the same compound?
**A.** Its Activity is 93%.

**Q.** What about the K [5] of the same compound?
**A.** The K was 7.1 ×10⁵ /M/s.

**Q.** What about the inhibition [6] of the same compound?
**A.** Its inhibition is “Active”.

**Q.** What about the K [7] of the same compound?
**A.** The K was 89.3 M⁻¹ s⁻¹.

**Q.** What about the inhibition [8] of the same compound?
**A.** The inhibition was “Active”.

**Q.** Which inhibition [1] does the source give for NNc1cccc2ccccc12 here?
**A.** Its inhibition is 61%.

**Q.** Which inhibition [1] does the source give for COc1ccc(/C=N/NC(=O)c2ccncc2)cc1O here?
**A.** The inhibition was 91%.

**Q.** What about the IC50 [2] of the same compound?
**A.** Its IC50 is 430 nM.

**Q.** And the Activity [3]?
**A.** The Activity was 87%.

**Q.** And the Activity [4]?
**A.** Its Activity is 88%.

**Q.** What does the source list for NNc1nncc2ccccc12 [HYDRALAZINE]?
**A.** inhibition [1]: 61%; IC50 [2]: 900 nM; IC50 [9]: 900 nM; Activity [3]: 19%; Activity [4]: 92%; K [5]: 7.1 ×10⁵ /M/s

**Q.** For NNC(=O)c1ccncc1 [ISONIAZID], which inhibition [1] is on record?
**A.** Its inhibition is 61%.

**Q.** And the IC50 [2]?
**A.** Its IC50 is 4700 nM.

**Q.** And the IC50 [9]?
**A.** Its IC50 is 5000 nM.

**Q.** And the Activity [3]?
**A.** The Activity was 64%.

**Q.** What about the Activity [4] of the same compound?
**A.** Its Activity is 98%.

**Q.** O=C(N/N=C/CO)c1ccncc1 was tested. Which IC50 [2] did it give?
**A.** The IC50 was over 5000 nM.

**Q.** What about the Activity [3] of the same compound?
**A.** The Activity was 94%.

**Q.** What about the Activity [4] of the same compound?
**A.** Its Activity is 100%.

**Q.** What does the source list for COc1ccc(/C=N/Nc2ccc(F)cc2)cc1O?
**A.** inhibition [1]: 91%; IC50 [2]: 1130 nM; Activity [3]: 92%; Activity [4]: 81%

**Q.** Cc1ccc(NN)cc1 was tested. Which inhibition [1] did it give?
**A.** The inhibition was 61%.

**Q.** How did the inhibition [1] turn out when COc1cc(/C=N/Nc2nncc3ccccc23)ccc1O was run?
**A.** Its inhibition is 82%.

**Q.** What about the IC50 [2] of the same compound?
**A.** The IC50 was 340 nM.

**Q.** And the Activity [3]?
**A.** The Activity was 22%.

**Q.** What about the Activity [4] of the same compound?
**A.** The Activity was 87%.

**Q.** And the K [5]?
**A.** The K was 2.8 ×10⁵ /M/s.

**Q.** What about the inhibition [10] of the same compound?
**A.** Its inhibition is “Active”.

**Q.** With NNc1ccc(F)cc1 as the compound, how does the inhibition [1] read?
**A.** The inhibition was 61%.

**Q.** What about the IC50 [2] of the same compound?
**A.** The IC50 was over 5000 nM.

**Q.** And the Activity [3]?
**A.** Its Activity is 98%.

**Q.** And the Activity [4]?
**A.** The Activity was 103%.

**Q.** For COc1cc(/C=N/NC(=O)c2ccncc2)ccc1O [FTIVAZIDE], which inhibition [1] is on record?
**A.** The inhibition was 82%.

**Q.** And the IC50 [2]?
**A.** The IC50 was 460 nM.

**Q.** What about the Activity [3] of the same compound?
**A.** The Activity was 91%.

**Q.** What about the Activity [4] of the same compound?
**A.** The Activity was 96%.

**Q.** What does the source list for OC/C=N/Nc1nncc2ccccc12?
**A.** IC50 [2]: 110 nM; Activity [3]: 18%; Activity [4]: 82%; K [5]: 3.3 ×10⁵ /M/s; inhibition [10]: Active; inhibition [8]: Active; inhibition [11]: Active

**Q.** How did the inhibition [1] turn out when COc1ccc(/C=N/Nc2nncc3ccccc23)cc1O was run?
**A.** The inhibition was 91%.

**Q.** What about the IC50 [2] of the same compound?
**A.** Its IC50 is 150 nM.

**Q.** And the Activity [3]?
**A.** The Activity was 25%.

**Q.** What about the Activity [4] of the same compound?
**A.** Its Activity is 93%.

**Q.** What about the inhibition [12] of the same compound?
**A.** The inhibition was “Active”.

**Q.** What about the inhibition [8] of the same compound?
**A.** The inhibition was “Active”.

**Q.** And the inhibition [11]?
**A.** The inhibition was “Active”.

**Q.** With COc1cc(/C=N/Nc2ccc(F)cc2)ccc1O as the compound, how does the inhibition [1] read?
**A.** Its inhibition is 82%.

**Q.** And the IC50 [2]?
**A.** The IC50 was 1200 nM.

**Q.** And the Activity [3]?
**A.** Its Activity is 98%.

**Q.** And the Activity [4]?
**A.** Its Activity is 89%.
